ChEMBL document CHEMBL1138411, “Design, synthesis, and biological evaluation of 1,3-dioxoisoindoline-5-carboxamide derivatives as T-type calcium channel blockers” (Bioorg Med Chem Lett, 2007)

Legend:
[1] = molecular target: Voltage-dependent T-type calcium channel subunit alpha-1G (Homo sapiens, UniProt O43497); test: Inhibition of T-type calcium channel Cav3.1 expressed in HEK293 cells co-expressing alpha1G subunit and Kir2.1 potassium channel by patch-clamp assay; assay type: cell-based
Summary of the method: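 Cells were HEK293 stably co-expressing Cav3.1 (α1G) and Kir2.1. Single-cell patch-clamp recording measured % inhibition of Ca2+ current at set compound concentrations, giving IC50 values. This was a secondary screen of compounds selected from a primary FDSS6000 fluorescence high-throughput assay.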

[2] = organism: Homo sapiens; test: Selectivity index, ratio of IC50 for N-type calcium channel to IC50 for T-type calcium channel Cav3.1
[3] = Cytotoxicity against HEK293 cells by MTT assay; assay type: cell-based; settings: human
Summary of the method: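 MTT viability read-out. Negative control was 0.1% DMSO and positive control was H2O2.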

[4] = Inhibition of N-type calcium channel activity; parameters: species or system Homo sapiens

Voltage-dependent T-type calcium channel subunit alpha-1G, sequence (O43497 whole entry): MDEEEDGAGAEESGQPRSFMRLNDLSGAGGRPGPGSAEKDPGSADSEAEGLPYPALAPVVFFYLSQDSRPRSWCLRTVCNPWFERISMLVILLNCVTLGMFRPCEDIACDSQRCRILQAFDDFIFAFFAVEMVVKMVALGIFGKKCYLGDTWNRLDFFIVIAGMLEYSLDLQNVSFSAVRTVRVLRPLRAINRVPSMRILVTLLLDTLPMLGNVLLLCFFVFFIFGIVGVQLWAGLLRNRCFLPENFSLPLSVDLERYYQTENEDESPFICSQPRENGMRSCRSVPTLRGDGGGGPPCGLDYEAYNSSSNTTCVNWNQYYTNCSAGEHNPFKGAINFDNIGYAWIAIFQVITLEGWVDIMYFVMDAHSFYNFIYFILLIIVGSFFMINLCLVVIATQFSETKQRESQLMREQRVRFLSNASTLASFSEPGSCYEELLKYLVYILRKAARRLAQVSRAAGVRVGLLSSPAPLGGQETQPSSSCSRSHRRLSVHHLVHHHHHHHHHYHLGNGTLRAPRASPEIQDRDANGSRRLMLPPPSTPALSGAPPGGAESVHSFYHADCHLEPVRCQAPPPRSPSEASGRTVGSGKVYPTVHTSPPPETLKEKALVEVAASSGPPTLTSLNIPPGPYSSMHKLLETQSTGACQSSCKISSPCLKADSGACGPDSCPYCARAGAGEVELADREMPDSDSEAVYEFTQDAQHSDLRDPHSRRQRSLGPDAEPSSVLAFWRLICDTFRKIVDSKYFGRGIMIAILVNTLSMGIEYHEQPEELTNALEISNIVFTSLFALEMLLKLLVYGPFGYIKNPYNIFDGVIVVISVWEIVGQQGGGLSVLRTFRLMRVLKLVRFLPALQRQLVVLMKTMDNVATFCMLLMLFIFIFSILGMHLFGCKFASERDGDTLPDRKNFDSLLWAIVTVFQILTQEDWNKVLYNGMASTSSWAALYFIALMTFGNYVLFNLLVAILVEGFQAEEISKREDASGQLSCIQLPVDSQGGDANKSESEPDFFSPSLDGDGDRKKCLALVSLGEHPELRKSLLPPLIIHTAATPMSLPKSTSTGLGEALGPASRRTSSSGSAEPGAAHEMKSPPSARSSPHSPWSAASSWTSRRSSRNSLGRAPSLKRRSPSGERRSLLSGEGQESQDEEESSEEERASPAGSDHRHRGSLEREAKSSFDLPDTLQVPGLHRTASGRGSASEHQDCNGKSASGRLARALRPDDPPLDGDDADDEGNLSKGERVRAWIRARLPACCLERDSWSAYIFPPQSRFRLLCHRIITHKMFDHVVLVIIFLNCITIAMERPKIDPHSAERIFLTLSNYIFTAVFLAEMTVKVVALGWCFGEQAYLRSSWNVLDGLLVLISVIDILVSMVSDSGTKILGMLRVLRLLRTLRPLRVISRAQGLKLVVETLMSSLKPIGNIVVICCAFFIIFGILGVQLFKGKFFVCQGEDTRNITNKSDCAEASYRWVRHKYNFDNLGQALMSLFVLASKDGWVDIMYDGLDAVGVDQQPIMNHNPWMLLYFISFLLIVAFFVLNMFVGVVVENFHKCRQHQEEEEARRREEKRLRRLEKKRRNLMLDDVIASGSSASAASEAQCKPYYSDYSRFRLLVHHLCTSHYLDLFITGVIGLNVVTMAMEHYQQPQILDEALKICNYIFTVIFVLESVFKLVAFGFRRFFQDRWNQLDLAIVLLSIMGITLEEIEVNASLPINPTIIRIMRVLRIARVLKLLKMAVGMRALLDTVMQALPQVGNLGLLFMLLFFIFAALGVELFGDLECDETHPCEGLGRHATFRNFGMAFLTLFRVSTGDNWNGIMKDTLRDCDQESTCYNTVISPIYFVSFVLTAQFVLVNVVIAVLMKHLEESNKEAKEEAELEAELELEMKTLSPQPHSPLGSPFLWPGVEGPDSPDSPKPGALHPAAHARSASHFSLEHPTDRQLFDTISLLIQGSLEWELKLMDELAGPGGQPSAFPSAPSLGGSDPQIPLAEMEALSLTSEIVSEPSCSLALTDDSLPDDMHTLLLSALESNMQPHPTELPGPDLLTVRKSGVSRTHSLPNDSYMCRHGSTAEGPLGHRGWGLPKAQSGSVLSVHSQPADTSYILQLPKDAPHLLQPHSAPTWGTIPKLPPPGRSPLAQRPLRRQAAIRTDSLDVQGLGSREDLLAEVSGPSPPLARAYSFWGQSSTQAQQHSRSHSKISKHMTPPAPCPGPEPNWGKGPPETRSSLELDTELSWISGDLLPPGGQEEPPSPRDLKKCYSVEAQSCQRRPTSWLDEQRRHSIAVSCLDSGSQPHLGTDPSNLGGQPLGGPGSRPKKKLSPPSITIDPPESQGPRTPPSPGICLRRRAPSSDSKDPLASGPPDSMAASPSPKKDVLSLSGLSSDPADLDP

IC50 [1] [µM]	SMILES	also measured
14.9	O=C(NCCN1CCCCC1)c1ccc2c(c1)C(=O)N(Cc1ccccc1F)C2=O	
5.25	COc1ccc(CN2C(=O)c3ccc(C(=O)NCCN4CCCCC4)cc3C2=O)cc1	
3.53	Cc1ccc(CN2C(=O)c3ccc(C(=O)NCCCN4CCCCC4C)cc3C2=O)cc1 (stereo unspecified)	
4.09	O=C(NCCN1CCCCC1)c1ccc2c(c1)C(=O)N(Cc1cccc(Cl)c1)C2=O	
22.8	O=C(NCCN1CCCCC1)c1ccc2c(c1)C(=O)N(Cc1ccccc1)C2=O	
	O=C(NCCN1CCCCC1)c1ccc2c(c1)C(=O)N(Cc1ccc(Cl)cc1)C2=O	Ratio IC50 [2]: 35; CC50 [3]: > 100 µM; IC50 [4]: 33.4 µM
8.88	O=C(NCCN1CCCCC1)c1ccc2c(c1)C(=O)N(Cc1ccc(F)cc1)C2=O	
14.1	COc1cccc(CN2C(=O)c3ccc(C(=O)NCCN4CCCCC4)cc3C2=O)c1	
5.82	O=C(NCCN1CCCCC1)c1ccc2c(c1)C(=O)N(Cc1ccccc1Cl)C2=O	
1.62	O=C(NCCCN1CCCC1)c1ccc2c(c1)C(=O)N(Cc1ccc(Cl)cc1)C2=O	
5.82	Cc1ccc(CN2C(=O)c3ccc(C(=O)NCCN4CCCCC4)cc3C2=O)cc1	
	CC1CCCCN1CCCNC(=O)c1ccc2c(c1)C(=O)N(Cc1ccc(Cl)cc1)C2=O (stereo unspecified)	Ratio IC50 [2]: 59; CC50 [3]: > 100 µM; IC50 [4]: 54.7 µM
